# Measurements from ChEMBL document CHEMBL1146885, “Antitumor agents. 254. Synthesis and biological evaluation of novel neo-tanshinlactone analogues as potent anti-breast cancer agents” (2006).
# What was measured:
# Type in all cases: functional
# Details in all cases: read-out: ED50 (the source's name)
# MDA-MB-231 = assay: Cytotoxicity against human MDA-MB-231 cells lacking ER
# Procedure, shortened: (§1)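 SRB growth-inhibition assay. Cells grown in RPMI-1640 with 25 mM HEPES, 0.25% sodium bicarbonate, 10% FBS and 100 µg/mL kanamycin. Freshly trypsinized cells seeded at 1500-7500 per well, with compound added from DMSO-diluted stock. After 3 days, attached cells fixed with cold 50% TCA, stained with 0.4% SRB, dye solubilized, A562 read. ED50 = concentration reducing growth 50%, mean of ≥3 independent determinations.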
# MCF7 = assay: Cytotoxicity against human MCF7 cells expressing ER; procedure, shortened: as §1
# SW-620 = assay: Cytotoxicity against human SW620 cells; procedure, shortened: as §1
# A-431 = assay: Cytotoxicity against human A431 cells; procedure, shortened: as §1
# KB = assay: Cytotoxicity against human KB cells; procedure, shortened: as §1
# SK-BR-3 = assay: Cytotoxicity against human SK-BR-3 cells expressing HER2 and lacking ER; procedure, shortened: as §1
# ZR-75-1 = assay: Cytotoxicity against human ZR-75-1 cells expressing ER; procedure, shortened: as §1
# Hs-578T = assay: Cytotoxicity against human […] cells lacking ER; procedure, shortened: as §1
Structure (SMILES),EC50 (MDA-MB-231) [µg/mL],EC50 (MCF7) [µg/mL],EC50 (SW-620) [µg/mL],EC50 (A-431) [µg/mL],EC50 (KB) [µg/mL],EC50 (SK-BR-3) [µg/mL],EC50 (ZR-75-1) [µg/mL],EC50 (Hs-578T) [µg/mL]
CCc1cccc2c1ccc1c3occc3c(=O)oc21,> 10,> 10,–,–,–,–,–,–
O=c1oc2c3ccccc3ccc2c2occc12,10.5,> 20,–,–,–,–,–,–
Cc1cccc2c1ccc1c3occc3c(=O)oc21,–,5.5,> 10,8.3,> 10,8.5,> 10,–
CCc1cccc2c1ccc1c3occ(C)c3c(=O)oc21,13.5,0.45,> 10,> 10,> 10,0.1,0.18,10
Cc1cccc2c1ccc1c3occ(C)c3c(=O)oc21,10,0.6,> 10,> 10,> 10,0.18,0.25,16
COc1cc2c3occ(C)c3c(=O)oc2c2ccccc12,–,5,9,9.5,> 10,8.6,> 10,–
Cc1coc2c1c(=O)oc1c3ccccc3ccc21,10.3,4,–,–,–,–,4,7.5
Cc1coc2c1c(=O)oc1c3ccccc3c(Cl)cc21,–,5,> 10,8,> 10,4.5,8.6,–
O=c1oc2c3ccccc3c(Cl)cc2c2occc12,–,7,> 10,> 10,> 10,> 10,> 10,–
COc1cc2c3occc3c(=O)oc2c2ccccc12,–,3.4,4,9.5,9.5,4,8.5,–
O=c1oc2c(ccc3ccccc32)c2c1C(O)CO2 (stereo not drawn),–,12.5,–,–,–,–,–,–
CC/C(=C(\c1ccccc1)c1ccc(OCCN(C)C)cc1)c1ccccc1 [TAMOXIFEN],8.5,5,4,7,9,5,3.6,7
